RBBP9 inh: inhibitors of human serine hydrolase RBBP9. O75884. recombinant RBBP9, FP-Rh probe fluorescence polarization. inhibition, % at 7.94 µM. 0.2% of 220,000 active;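 active = inhibition above the campaign mean of all tested compounds plus 3 SD, cut at about 14% in these data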
Target sequence (O75884 whole entry, looked up): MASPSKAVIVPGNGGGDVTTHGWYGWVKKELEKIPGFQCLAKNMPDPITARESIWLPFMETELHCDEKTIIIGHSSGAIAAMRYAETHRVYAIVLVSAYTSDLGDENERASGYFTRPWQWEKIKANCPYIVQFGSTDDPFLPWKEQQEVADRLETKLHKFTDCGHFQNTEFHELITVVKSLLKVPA
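System: RBBP9 protein | Quantity: 2.5 µM RBBP9 dispensing solution, before mixing | Reagent: FP-Rh probe, 375 nM dispensing solution | Timing: Enzyme-compound preincubation 30 min, then probe labeling 45 min, 25 °C | Measured by: Fluorescence polarization | Read-out: % inhibition | Replication: One well per compound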
PRMT1 inh: PRMT1 (human) inhibition, primary screen; 1.3% of 370,000 active; recombinant PRMT1, activity-based probe fluorescence polarization; Q99873; AID 652257; inhibition, % at 2.79 µM;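 active = inhibition above about 21% made by adding two undisclosed values, limit read from the data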
Target sequence (Q99873 whole entry, looked up): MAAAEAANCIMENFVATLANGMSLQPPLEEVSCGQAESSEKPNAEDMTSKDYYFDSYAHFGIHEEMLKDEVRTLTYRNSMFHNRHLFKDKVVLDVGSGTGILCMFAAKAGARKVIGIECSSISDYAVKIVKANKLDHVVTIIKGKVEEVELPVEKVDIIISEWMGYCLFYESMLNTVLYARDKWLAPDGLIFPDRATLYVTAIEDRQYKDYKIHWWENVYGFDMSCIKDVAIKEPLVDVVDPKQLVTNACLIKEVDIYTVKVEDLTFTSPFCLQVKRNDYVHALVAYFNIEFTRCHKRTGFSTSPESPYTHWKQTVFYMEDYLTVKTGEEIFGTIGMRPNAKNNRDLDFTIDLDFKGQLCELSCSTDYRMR
GSTO1 inh: blocks human GSTO1 in RBBP9 counter-screen. recombinant GSTO1, activity-based probe fluorescence polarization. AID 1974. P78417. inhibition, % at 5.96 µM. 1.1% of 300,000 active;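 active = inhibition above the campaign mean inhibition plus 3 SD, cut at about 35% in these data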
SIAE inh: blocks human sialic acid acetylesterase; Q9HAT2; SIAE FP-Rh probe binding, fluorescence polarization; inhibition, % at 9.66 µM; 0.69% of 370,000 active; AID 1053197;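 active = inhibition above a cutoff: mean of compounds within the control limits plus 3 SD of those, cut at about 17% in these data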
PAD4 inh: PAD4 (human) enzyme inhibition. recombinant PAD4, RCA probe fluorescence polarization. inhibition, % at 6.36 µM. 0.41% of 330,000 active. AID 485272;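 active = percent inhibition above a cutoff equal to the mean of all tested compounds plus 3 SD, cut at about 15% in these data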
SIAE confirm: confirmation of human SIAE inhibitors. shares compounds with SIAE inh. SIAE FP-Rh activity-based probe, fluorescence polarization. inhibition, % at 9.66 µM. 13% of 2,300 active;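 active = mean inhibition of the replicates above the hit cutoff set in the primary screen, cut at about 17% in these data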;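 note: inhibitors lower polarization as more probe stays unbound to SIAE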
Numbers stand for hits; – = inactive; · = no result shown. Shown are actives, neighbours in structure and some others; about 2.7% of the full set was active somewhere.

SMILES | RBBP9 inh | PRMT1 inh | GSTO1 inh | SIAE inh | PAD4 inh | SIAE confirm
COc1ccc(/C=C/C(=O)Nc2ccccc2)cc1OC | – | – | – | – | – | ·
CCN(c1ccc(OC)cc1)S(=O)(=O)c1ccc2c(c1)CC(C)N2C(=O)C1CC1 (stereo not drawn) | · | – | – | – | – | ·
CCn1c(SCC(=O)Nc2ccc(OC)c(OC)c2)nc2c(c1=O)SCC2 | · | – | – | 19.4 | – | –
O=C(O)c1ccc(S(=O)(=O)NC2CCCc3ccccc32)cc1 (stereo not drawn) | – | – | – | – | – | ·
O=C1NCCN1CCNc1nc(NCc2ccccc2)nc2ccsc12 | · | – | · | – | · | ·
O=C(CSc1n[nH]c(=O)n1C1CC1)NCc1ccccc1 | – | – | – | – | – | ·
O=C(NCc1cccnc1)NC1(C(F)(F)F)Oc2ccc(Cl)cc2O1 (stereo not drawn) | – | · | – | · | – | ·
COc1ccc(/C=N/NC(=O)c2cccnc2)cc1CN1CCCc2ccccc21 | – | – | – | 22.4 | – | 19.1
COc1ccccc1CN1CCNC(=O)C1CC(=O)NCCCn1cccn1 (stereo not drawn) | – | – | – | 40.0 | – | –
COc1ccc(CN2CCCC(C(=O)N(C)Cc3ccccc3)C2)cc1OC (stereo not drawn) | – | – | – | – | – | ·
CCCNS(=O)(=O)c1cccc(C(=O)NNC(=O)c2cc(C)oc2C)c1 | · | – | – | 17.3 | – | –
CCCCN(C(=O)C(C)N1C(=O)c2ccccc2C1=O)c1c(N)n(CCCC)c(=O)[nH]c1=O (stereo not drawn) | · | – | · | 19 | – | –
Cc1ccc(C(C)C)c(OCc2ccc(C(=O)N/N=C/c3cccc(O)c3O)cc2)c1 | – | – | – | 27.9 | – | –
CN(C)N1C(N)=C(C#N)C(c2cccc3ccccc23)C2=C1CC(c1ccccc1)CC2=O (stereo not drawn) | – | – | – | – | – | ·
CC(=O)c1ccc(NC(=O)c2ccc(COc3ccccc3[N+](=O)[O-])o2)cc1 | – | – | – | – | – | ·
CC(OC(=O)c1ccc(Cl)nc1)C(=O)NC1CCCC1 (stereo not drawn) | · | – | · | 19.1 | – | –
O=C(N/N=C/c1ccco1)/C(=C/c1cccc([N+](=O)[O-])c1)NC(=O)c1ccccc1 | – | – | – | – | – | ·
COC(=O)C1=CN(c2ccc(C)cc2)C(N)=C(C#N)C1c1ccccc1F (stereo not drawn) | · | – | · | – | · | ·
COc1ccc(/C=N/Nc2nc(-c3ccc(Cl)cc3)cc(C(F)(F)F)n2)cc1OC | – | – | – | 19.6 | – | –
COc1ccc(COCC(O)CN2CCc3ccccc3C2)cc1OC (stereo not drawn) | – | – | – | 20.4 | – | –
Cc1c(NC(=S)NC(=O)c2cccc(Br)c2)c(=O)n(-c2ccccc2)n1C | · | – | – | 17.1 | – | –
COc1ccc(CNc2ccc3c(c2)ncn3C)cc1OC | · | – | – | 17.8 | – | –
Cc1cc2c(cc1C)C(c1cccc(F)c1)CC(=O)N2 (stereo not drawn) | · | – | · | – | · | ·
Cc1ccccc1C(=O)N1c2ccccc2OCC1C(C)(C)C (stereo not drawn) | · | – | – | – | – | ·
CCN(C(=S)Nc1cccc(C)c1)c1ccccc1 | – | – | – | 23.5 | – | –
SMILES | RBBP9 inh | PRMT1 inh | GSTO1 inh | SIAE inh | PAD4 inh | SIAE confirm
Cc1[nH]c2ccccc2c1/C=C(\C#N)C(=O)NCC1CCCO1 (stereo not drawn) | – | – | – | – | – | ·
COc1cc(/C=N/NC(=O)c2ccc(COc3cc(C)ccc3C(C)C)cc2)cc(OC)c1O | – | – | – | 21.9 | – | –
CN(C)c1ccc(C2SCCN2C(=O)c2ccc([N+](=O)[O-])cc2)cc1 (stereo not drawn) | – | – | – | 18.7 | – | –
CC1CN(S(=O)(=O)c2ccc(C(=O)NC3CCCCC3)cc2)CC(C)O1 (stereo not drawn) | · | – | · | 18.2 | – | –
C#CCN1C(=O)S/C(=C\c2ccc(-c3ccc(C(=O)O)cc3C)o2)C1=O | · | – | – | – | – | ·
O=C(Cc1ccc(Cl)cc1)NCCc1c[nH]c2ccccc12 | · | – | – | – | – | ·
Nc1ccc(C(=O)N/N=C\c2cc(N=Nc3cccc4ccccc34)ccc2O)cc1 | – | – | – | 36.4 | – | 18.7
COc1ccc(C2(O)CN(c3ccc(C)cc3)C3=[N+]2CCCC3)cc1 (stereo not drawn) | – | – | – | 20.0 | – | –
O=C(Nc1ccccn1)c1ccc(COc2ccccc2Cl)o1 | – | – | – | – | – | ·
COc1ccc(C(=O)C(=O)N2CCN(C(=O)c3ccccc3C(F)(F)F)CC2)cc1OC | · | – | · | 22 | · | –
O=S(=O)(NC1CCCc2ccccc21)c1cnc[nH]1 (stereo not drawn) | – | – | – | 26.3 | – | –
O=C(CNS(=O)(=O)c1cccc(Br)c1)NCCCc1ccccc1 | · | – | – | 20.4 | – | –
COc1ccc([N+](=O)[O-])cc1NC(=O)/C=C/C(=O)O | – | – | – | – | – | ·
CC1=CC(C)(C)Nc2ccc(OC(=O)CN3C(=O)c4cccc5cccc(c45)C3=O)cc21 | – | – | 36.6 | 18.7 | – | –
O=C(O)c1cccc2c1C(=O)c1ccccc1C2=O | – | – | – | – | – | ·
Nc1ccc2nc(-c3cc(Cl)c(N)c(Cl)c3)[nH]c2c1 | – | – | – | 24 | – | –
O=C(NCCc1ccccc1)C1COc2ccccc2O1 (stereo not drawn) | · | – | – | – | – | ·
Cc1ccc2[nH]c(C(=O)O)c(-c3ccccc3)c2c1 | – | – | – | – | – | ·
C=CCNC(=O)c1ccc(-c2nc3ccccc3nc2-c2ccccc2)cc1 | · | – | – | 32.9 | – | –
COc1ccccc1C(=O)NC(=O)COC(=O)CCOc1ccccc1C | · | – | – | – | – | ·
COc1ccc(CN2CCN(Cc3ccccc3F)CC2)c(OC)c1 | · | – | – | 17.3 | – | –
NC(=O)c1ccc(NC(=O)COC(=O)CCCc2c[nH]c3ccccc23)cc1 | – | – | – | – | – | ·
CC1(c2nnnn2C2CCCCC2)CCC(=O)N1Cc1ccc2c(c1)OCO2 (stereo not drawn) | · | – | · | – | · | ·
COc1cc(/C=N\NC(=O)c2ccccc2F)ccc1Oc1ccc([N+](=O)[O-])cn1 | – | – | – | – | – | ·
COc1ccc(/C=C2\N=C3CCCCCN3C2=O)cc1OC | – | – | – | 110.2 | – | –
O=C(Cc1csc(N2CCOCC2)n1)N/N=C/c1ccc(O)c(O)c1O | – | – | · | 31.1 | · | 17.8
Cc1cc(SCC(=O)N/N=C/c2ccc(O)c(O)c2)c(C)cc1Br | – | – | – | 21.0 | – | –
Cc1ccc2nc(Cl)c(/C=N/n3c(C)nnc3C)cc2c1 | – | – | – | – | – | ·
Cc1ccc(S(=O)(=O)Cc2ccc(C(=O)NCc3cccs3)o2)cc1 | – | – | – | 69.4 | – | –
